From PubChem
p47phox inh: p47phox/p22phox peptide binding inhibitors, primary screen, biochemical, uHTS, NADPH oxidase regulatory subunit. hit rate 0.53% among 220,000. Neutrophil cytosol factor 1 (Homo sapiens), P14598. inhibition, % at 24.7 µM. fluorescence polarization, 2 h;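 further: 0% = p47phox with labelled peptide and 100% = labelled peptide alone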
eIF4E-4G inh: eIF4E–eIF4G protein interaction inhibitors, primary screen, biochemical, uHTS, TR-FRET, eIF4GI fragment; Eukaryotic translation initiation factor 4E (Mus musculus) + Eukaryotic translation …; TR-FRET eIF4E-eIF4GI(517-606) binding, 2 h; inhibition, % at 21.7 µM; hit rate 0.37% among 220,000;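 further: 0% = full FRET control wells and 100% = background wells lacking eIF4GI fragment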
14-3-3 Bad inh: inhibitors of 14-3-3 zeta/Bad binding, primary screen, biochemical, TR-FRET, bovine 14-3-3 zeta | hit rate 0.71% among 220,000 | inhibition, % at 21.7 µM | TR-FRET 14-3-3zeta/Dy647-pBad peptide displacement, 1 h;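 active means inhibition above about 70%, limit read from the data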;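 further: 0% = full 14-3-3 plus peptide FRET controls and 100% = background without 14-3-3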
RBBP9 inhibitor: human RBBP9 inhibitors, primary screen, biochemical, fluorescence polarization, FP-Rh probe, HTS | Serine hydrolase RBBP9 (Homo sapiens), O75884 | recombinant RBBP9 | inhibition, % at 7.94 µM | hit rate 0.2% among 220,000;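 active means inhibition above the campaign mean of all tested compounds plus 3 SD, cut at about 14% in these data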;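 further: plate controls were DMSO wells with RBBP9 for no effect and wells lacking RBBP9 protein for full effect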
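Test system: recombinant human RBBP9. Quantity: 2.5 µM RBBP9 dispensing solution, before mixing. Detection: FP readout at 525/598 nm. Reagent: Serine-hydrolase probe FP-Rh, 375 nM pre-mixing. Measure: % inhibition. Control set: DMSO-treated enzyme wells and wells lacking RBBP9. Buffer or medium: Tris-NaCl-Pluronic buffer, pH 8.0. Times: preincubation 30 min plus labeling 45 min at 25 °C.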
Wee1 degr inh: Wee1 degradation inhibitors, primary screen, cell-based, HeLa, Wee1K328M-luciferase, luminescence | Wee1-like protein kinase (Homo sapiens), P30291 | HeLa Luc-Wee1K328M stability; 100% = proteasome inhibitor MG132 effect | reporter increase, % at 5 µM | hit rate 1.2% among 220,000 | AID 1321, 2008;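 active means activation above the mean of all tested compounds plus 3 SD, set per screening run, cut at about 8.8% in these data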;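 further: cells exposed to compound for 20 h before luminescence read; 0% = DMSO alone and 100% = MG132 at 30 µM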
Active calls of the source: *; . = not tested or not shown; [ ] = dose if it differs, or a comment. Most compounds without a hit are left out; they make up all but 2.8% or so of the library.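 How the source made its calls, unless noted: active means inhibition above about 30% (limit read from the data); inactive means the rest.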

SMILES	p47phox inh	eIF4E-4G inh	14-3-3 Bad inh	RBBP9 inhibitor	Wee1 degr inh
CCOC(=O)c1c(NC(=O)C[n+]2ccc(N(C)C)cc2)sc(C)c1C	3	2	-9	-6	-2
CCOC(=O)c1ccccc1NC(=O)c1c(F)c(F)c(F)c(F)c1F	-7	2	81*	3	3
Cc1ccc(OCC(=O)N(C)Cc2ccccc2)c([N+](=O)[O-])n1	-2	0	-8	-6	-2
O=C(Nc1cccc(Cl)c1)c1cc(N=Nc2ccc([N+](=O)[O-])cc2Cl)ccc1O	9	33*	16	9	-1
COC(Cc1n[nH]c(=S)n1-c1ccccc1)OC	0	5	76*	-3	1
Cc1ccc2n(n1)c(=O)c(Cc1ccccc1)c([O-])[n+]2-c1ccccc1	4	3	-1	-10	0
Nc1ccn([C@@H]2O[C@H](CO)[C@@H](O)C2O)c(=O)n1 (stereo partly specified)	-7	1	3	-4	-4
O=C(c1ccc(Cl)cc1)c1ccc(OCC(=O)N2CCOCC2)cc1	-24	-4	0	-7	9.6*
O=C(/C=C/c1ccco1)c1ccccc1O	-5	82*	-4	0	-2
NS(=O)(=O)c1ccc(NC(=O)COC(=O)c2ccc(Cl)cc2[N+](=O)[O-])cc1	-5	8	4	-5	11*
CCS(=O)(=O)c1ccc(Sc2nncn2C)c([N+](=O)[O-])c1	124*	-1	-3	5	-1
COc1ccc(C(=O)N2CCCc3ccccc32)cc1	-11	-2	88*	6	0
CN(C)c1ccc(N=Nc2cccc3ccoc23)cc1	-34	-1	-4	8	9.0*
CCCCN(C)C(=S)Nc1ccsc1C(=O)OC	45*	-1	-5	-6	2
CCCN(CCO)Cc1ccc(Br)cc1	-11	2	84*	2	1
O=C(N/N=C/c1cn(-c2ccccc2)nc1-c1cccs1)c1ccncc1	-21	2	2	-42	-3
O=C(O)CCC(=O)N1CCCC1	4	0	-5	-4	9.9*
COc1ccc2nc(SCC(=O)N3CCNC3=O)[nH]c2c1	4	1	6	-6	9.0*
O=C(NNC(=O)c1ccc2ncccc2c1)c1ccc(Cl)cc1	3	-2	-4	-7	6
Cc1ccc2nc(-c3ccc(NC(=O)Cc4cccs4)cc3)[nH]c2c1	-10	0	6	-7	10*
CCn1c2ccccc2c2cc(NC(=O)CSc3nnc(-c4ccc(OC)c(OC)c4)n3N)ccc21	-18	-2	5	-9	1
CC(C)C(=O)Nc1ccnc(-c2cccnc2)n1	4	4	-7	-5	-3
CCOC(=O)c1c(C)nc2cc(C)cc(C)n12	-21	1	-24	-10	-1
COc1ccc(OC)c(Nc2nc(NCc3ccco3)nc(N)c2[N+](=O)[O-])c1	7	0	7	5	8.9*
COc1cccc(CN2CCN(C(=O)c3cccc(F)c3)CC2)c1	.	.	.	-4	-3
SMILES	p47phox inh	eIF4E-4G inh	14-3-3 Bad inh	RBBP9 inhibitor	Wee1 degr inh
NS(=O)(=O)c1cccc(NC(=O)COC(=O)C2(c3cccc(F)c3)CCCC2)c1	-12	0	8	-9	6
CS(=O)(=O)Nc1ccccc1C(=O)Nc1cccc(Cl)c1	-8	7	77*	-5	0
COc1ccc(NC(=O)c2csc3c2CCCCC3)c(OC)c1	-181	-2	-11	-5	-1
CC(=O)Nc1ccc(S(=O)(=O)NCC(=O)NC(C)c2ccc(S(N)(=O)=O)cc2)cc1 (stereo unspecified)	-7	9	-2	-10	2
Cc1ccc(NC(=O)C2CCN(S(=O)(=O)c3c(C)n[nH]c3C)CC2)nc1	-5	0	10	-8	10*
CCCCCCCCNC(=O)CC(NS(=O)(=O)c1ccc(NC(C)=O)cc1)C(C)C (stereo unspecified)	-4	1	2	-2	1
O=C(Cc1ccccc1)N(c1ccc(F)cc1)C1C=CS(=O)(=O)C1 (stereo unspecified)	5	-11	3	-5	1
CC1CCN(c2c(NCC3CCC(C(=O)N4CCCCC4)CC3)c(=O)c2=O)CC1 (stereo unspecified)	-9	-4	4	-13	0
Cc1ccc(NC(=O)Cn2c(O)c(N=NC(=O)c3cc4ccccc4cc3O)c3ccccc32)cc1	58*	28	82*[fluorescence artefact?]	-2	-1
CCCCNS(=O)(=O)c1ccc(NC(=O)C(Sc2ccccc2)c2ccccc2)cc1 (stereo unspecified)	-15	10	18	-53	3
O=C1c2ccccc2C(=O)N1c1ncn[nH]1	0	2	-5	0	-1
O=C(CSc1ccsc1[N+](=O)[O-])Nc1cc(F)ccc1F	-6	50*	83*	-9	1
Cc1ccc(C(C)C)c(OCC(=O)N/N=C/C2CCCCC2)c1	-1	1	7	-3	9.2*
COc1ccc(-c2nnc(NC(=O)CSc3ccc(Cl)cc3)s2)cc1OC	41*	2	18	9	-1
CCSc1nc(=S)cc(C)[nH]1	-6	-3	-3	4	6
O=C(Nc1ccc(N2CCN(C(=O)c3ccccc3)CC2)c(Cl)c1)c1ccc(Br)o1	-15	7	-2	-10	0
O=C(CN1CCOCC1)NNc1c2ccccc2nc2ccccc12	-1	5	7	8	-1
Cc1cccc(/C=C\c2nc3ccccc3c(=O)[nH]2)c1	-1	1	0	-13	0
c1ccc(-c2nc(N3CCOCC3)c3ccccc3n2)nc1	9	2	15	3	0
COc1ccc2[nH]c(=O)c(CN(C(=O)C3CCCO3)c3ccc(C)c(C)c3)cc2c1 (stereo unspecified)	0	-4	3	-12	9.4*
C#CCOCCOCCOCCNc1nc(N2CCN(C(=O)Cn3cc(CCCN=C(N)N)nn3)CC2)nc(N2CCN(C(=O)[C@H](C(C)C)n3cc(CCO)nn3)CC2)n1	-1	5	62	-8	1
Cc1[nH]c2c(C)cccc2c1CC(=O)O	-11	-5	86*	-1	-2
CCCCC1=CC2=CC(=O)C(C)(OC(=O)CC)C(=O)C2=CN1c1ccccc1 (stereo unspecified)	-5	71*	5	.	.
